Experimental data reported in ChEMBL document CHEMBL1122650, “Synthesis and central nervous system properties of 2-[(alkoxycarbonyl)amino]-4(5)-phenyl-2-imidazolines” (J Med Chem, 1984).
Calls of active or inactive are those of the source. The calls are words filed in the database; no cut-off is given here.

Legend:
Mus musculus [1] = organism: Mus musculus; test: Evaluated for antagonism of reserpine induced hypothermia; type: functional
Procedure, shortened: (§1)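 Male HLa (ICR) BR mice, 18-24 g, in groups of eight; reserpine 5 mg/kg ip given 2 h before oral test compound as aqueous solution. Rectal temperature taken hourly; 1-4-h hypothermia assessed by analysis of variance.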

Mus musculus [2] = organism: Mus musculus; test: Mouse behavior activity was determined; Dwk= Depressant(Weak); type: functional, organism-based
Procedure, shortened: (§2)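 Male Simonsen (ICR) fBR mice, 18-24 g, groups of three, given 3, 10, 30, 100, 300 or 1000 mg/kg ip as aqueous solution and observed for behavioral profile; deaths followed up to 7 days.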

[3] = Lethal dose in mouse, in groups of ten; type: toxicity, organism-based; conditions: in vivo
Mus musculus [4] = test: Compound was evaluated in vivo for reserpine hypothermia after oral administration in mouse. Minimum active dose was reported, with the percent reversal at 10 mg/kg in parenthesis; I=inactive; type: functional, organism-based; set-up: dose 10 mg/kg; procedure, shortened: as §1
Mus musculus [5] = organism: Mus musculus; test: Compound was evaluated for maximal electroshock antagonism (MES) against mice; I=inactive; type: functional, organism-based
Procedure, shortened: (§3)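 Male HLa (ICR) BR mice, groups of eight to ten, dosed ip (aqueous solution) 15 min before transcorneal electroshock (50 mA, 0.2 s). End point: abolition of tonic hind-limb extension; quantal ED50 by Litchfield-Wilcoxon.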

[6] = HPLC capacity factor (k'); type: ADME
Mus musculus [7] = organism: Mus musculus; test: Compound was evaluated for antagonism of reserpine induced hypothermia.; type: functional; procedure, shortened: as §1
Mus musculus [8] = organism: Mus musculus; test: Compound was evaluated for maximal electroshock antagonism (MES) against mice; type: functional; procedure, shortened: as §3
Mus musculus [9] = organism: Mus musculus; test: Mouse behavior activity was determined;D= Depressant; type: functional, organism-based; procedure, shortened: as §2
Mus musculus [10] = organism: Mus musculus; test: Righting ability was determined in mice before rapid rolling (unaroused); type: functional
Procedure, shortened: (§4)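 Male Simonsen (ICR) fBR mice, 18-24 g, groups of ten, dosed with aqueous compound. Righting ability checked before (unaroused) and after (aroused) rapid rolling in the hand; ED50 by Litchfield-Wilcoxon method.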

Mus musculus [11] = organism: Mus musculus; test: Mouse behavior activity was determined; Dwk= Depressant Weak; type: functional, organism-based; procedure, shortened: as §2
Mus musculus [12] = organism: Mus musculus; test: Evaluated for antagonism of reserpine induced hypothermia;I= Inactive; type: functional, organism-based; procedure, shortened: as §1
Mus musculus [13] = organism: Mus musculus; test: Mouse behavior activity was determined; Dwk=Depressant Weak; type: functional, organism-based; procedure, shortened: as §2
Mus musculus [14] = organism: Mus musculus; test: Compound was evaluated for maximal electroshock antagonism (MES) against mice; Inactive; type: functional, organism-based; procedure, shortened: as §3
Mus musculus [15] = test: Evaluated in vivo for reserpine hypothermia after oral administration in mouse. Minimum active dose was reported; 10-30% reduction; type: functional, organism-based; procedure, shortened: as §1
Mus musculus [16] = organism: Mus musculus; test: Mouse behavior activity was determined; Stimulant Weak; type: functional, organism-based; procedure, shortened: as §2
Mus musculus [17] = organism: Mus musculus; test: Righting ability was determined in mice […] rapid rolling (aroused); type: functional; procedure, shortened: as §4
Mus musculus [18] = test: Compound was evaluated in vivo for reserpine hypothermia after oral administration in mouse. Minimum active dose was reported, with the percent reversal at 10 mg/kg in parenthesis.; type: functional
Procedure, shortened: (§5)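 Male HLa (ICR) BR mice (18-24 g), groups of eight, dosed ip with 5 mg/kg reserpine 2 h before oral test compound given as aqueous solution. Rectal temperature measured hourly; 1-4-h thermia assessed by analysis of variance.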

Mus musculus [19] = organism: Mus musculus; test: Compound was evaluated for maximal electroshock antagonism (MES) against mice (values in parentheses indicates 95% confidence limits); type: functional
Procedure, shortened: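 Male HLa (ICR) BR mice, groups of eight to ten, given compound ip as aqueous solution 15 min before transcorneal electroshock (50 mA, 0.2 s). End point was abolition of tonic hind-limb extension; quantal ED50 derived by Litchfield-Wilcoxon.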

Mus musculus [20] = organism: Mus musculus; test: Mouse behavior activity was determined; D = Depressant; type: functional, organism-based
Procedure, shortened: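 Male Simonsen (ICR) fBR mice (18-24 g) given 3, 10, 30, 100, 300 or 1000 mg/kg ip as aqueous solution and observed for behaviour in groups of three.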

Mus musculus [21] = organism: Mus musculus; test: Mouse behavior activity was determined; Depressant-Stimulant.; type: functional, organism-based; procedure, shortened: as §2
Mus musculus [22] = organism: Mus musculus; test: Mouse behavior activity was determined; Inactive; type: functional, organism-based; procedure, shortened: as §2
Mus musculus [23] = organism: Mus musculus; test: Mouse behavior activity was determined; D=Depressant.; type: functional, organism-based; procedure, shortened: as §2
Mus musculus [24] = test: Evaluated in vivo for reserpine hypothermia after oral administration in mouse. Minimum active dose was reported; Inactive; type: functional, organism-based; procedure, shortened: as §1
Mus musculus [25] = organism: Mus musculus; test: Compound was evaluated for maximal electroshock antagonism (MES) against mice; Inactive.; type: functional, organism-based; procedure, shortened: as §3
Mus musculus [26] = test: Compound was evaluated for maximal electroshock antagonism (MES) against mice; Inactive at 30 mg/kg; type: functional, organism-based; set-up: dose 30 mg/kg; procedure, shortened: as §3
Mus musculus [27] = organism: Mus musculus; test: Compound was evaluated for antagonism of reserpine induced hypothermia;I= Inactive.; type: functional, organism-based; procedure, shortened: as §5
Mus musculus [28] = test: Compound was evaluated in vivo for reserpine hypothermia after oral administration in mouse. Minimum active dose was reported; 10-30% reduction.; type: functional, organism-based; procedure, shortened: as §1
Mus musculus [29] = organism: Mus musculus; test: Mouse behavior activity was determined; Dwk= Depressant Weak.; type: functional, organism-based; procedure, shortened: as §2
Mus musculus [30] = test: Compound was evaluated in vivo for reserpine hypothermia after oral administration in mouse. Minimum active dose was reported; Inactive; type: functional, organism-based; procedure, shortened: as §1

Row | Structure (SMILES) | HYPO (Mus musculus [1]) | LD50 [3] | Log k' [6] | ED50 (Mus musculus [8]) | further results
1 | COC(=O)NC1=NC(c2ccc(C=O)cc2)CN1C (configuration not stated) | >0.5 mg/kg | > 300 mg/kg | -0.53 |  | Mouse behavior activity (Mus musculus [2]): Depressant - weak; ED50 (Mus musculus [4]): inactive; ED50 (Mus musculus [5]): inactive
2 | CCOC(=O)NC1=NC(c2cccc(Cl)c2)CN1C (configuration not stated) |  | 300 mg/kg | 0.78 | 74 mg/kg | HYPO (Mus musculus [7]): <0.5 mg/kg; Mouse behavior activity (Mus musculus [9]): Depressant; Loss of righting reflex (Mus musculus [10]): 70 mg/kg
3 | COC(=O)NC1=NCC(c2cccc(Cl)c2)N1C (configuration not stated) | <0.5 mg/kg | 200 mg/kg | 0.86 | 31 mg/kg | Mouse behavior activity (Mus musculus [11]): Depressant - weak
4 | CCOC(=O)NC1=NC(c2ccc(C(C)C)cc2)CN1 (configuration not stated) |  | 200 mg/kg | 1.3 |  | HYPO (Mus musculus [12]): inactive; Mouse behavior activity (Mus musculus [13]): Depressant - weak; ED50 (Mus musculus [14]): inactive; ED50 (Mus musculus [15]): 10-30% reduction
5 | COC(=O)NC1=NC(c2ccccc2)C(C)N1 (configuration not stated) |  | 200 mg/kg | 0.15 | 90 mg/kg | Mouse behavior activity (Mus musculus [16]): Stimulant Weak
6 | CN1C(=O)CN=C(c2ccccc2)c2cc(Cl)ccc21 [DIAZEPAM] |  |  |  |  | Loss of righting reflex (Mus musculus [17]): 136 mg/kg; ED50 (Mus musculus [18]): 1 mg/kg; ED50 (Mus musculus [19]): 7 mg/kg; Mouse behavior activity (Mus musculus [20]): Depressant; Loss of righting reflex (Mus musculus [10]): 67 mg/kg
7 | CC(C)OC(=O)NC1=NC(c2ccccc2F)CN1C (configuration not stated) |  | 700 mg/kg | 0.77 | 23 mg/kg | Loss of righting reflex (Mus musculus [17]): 55 mg/kg; Mouse behavior activity (Mus musculus [21]): Depressant-Stimulant; Loss of righting reflex (Mus musculus [10]): 11 mg/kg
8 | COC(=O)NC1=NC(c2ccc(O)cc2)CN1 (configuration not stated) |  | 700 mg/kg |  |  | Mouse behavior activity (Mus musculus [22]): inactive; ED50 (Mus musculus [14]): inactive
9 | COC(=O)NC1=NC(c2ccccc2Cl)CN1 (configuration not stated) |  | 500 mg/kg | 0.29 | 50 mg/kg | Mouse behavior activity (Mus musculus [23]): Depressant; Loss of righting reflex (Mus musculus [10]): 200 mg/kg
10 | COC(=O)NC1=NC(c2ccc(CO)cc2)CN1C (configuration not stated) | <0.5 mg/kg | > 1000 mg/kg | -0.76 |  | Mouse behavior activity (Mus musculus [22]): inactive; ED50 (Mus musculus [14]): inactive; ED50 (Mus musculus [24]): inactive
11 | CCCCCCc1ccc(C2CN=C(NC(=O)OC)N2)cc1 (configuration not stated) |  | 200 mg/kg | 2.28 |  | HYPO (Mus musculus [12]): inactive; Mouse behavior activity (Mus musculus [13]): Depressant - weak; ED50 (Mus musculus [25]): inactive
12 | CCOC(=O)NC1=NC(c2cccc(F)c2)CN1C (configuration not stated) |  |  | 0.51 |  | HYPO (Mus musculus [7]): <0.5 mg/kg; ED50 (Mus musculus [26]): inactive; ED50 (Mus musculus [24]): inactive
13 | CC(C)COC(=O)NC1=NC(c2ccccc2)CN1 (configuration not stated) |  | 700 mg/kg | 0.94 |  | HYPO (Mus musculus [27]): inactive; ED50 (Mus musculus [28]): 10-30% reduction; Mouse behavior activity (Mus musculus [29]): Depressant; ED50 (Mus musculus [25]): inactive
14 | COC(=O)NC1=NC(c2ccc(Cl)cc2)CN1C (configuration not stated) |  | 200 mg/kg | 0.54 | 66 mg/kg | ED50 (Mus musculus [30]): inactive; Mouse behavior activity (Mus musculus [9]): Depressant
15 | COC(=O)NC1=NC(c2cc(Br)ccc2Br)CN1C (configuration not stated) | <0.5 mg/kg | 500 mg/kg | 0.98 | 45 mg/kg | Mouse behavior activity (Mus musculus [11]): Depressant - weak
16 | CCC(=O)NC1=NC(c2ccccc2)CN1 (configuration not stated) | >20 mg/kg | 500 mg/kg | 0.17 | 75 mg/kg | Mouse behavior activity (Mus musculus [11]): Depressant
